ChEMBL document CHEMBL2086252, “Syntheses and evaluation of anticonvulsant activity of novel branched alkyl carbamates” (J Med Chem, 2012)
The source made the active and inactive calls. No cut-off for these calls is given here.

Tests used:
[1] = test system: Mus musculus; experiment: Anticonvulsant activity in albino CF1 mouse assessed as protection against subcutaneous metrazol-induced seizures at 30 mg/kg, ip after 0.5 hrs; assay type: functional, organism-based; set-up: dose 30 mg/kg
Outline: (§1)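 Mice dosed ip at 30, 100 or 300 mg/kg, then tested 0.5 h and 4 h after administration in the MES or scMet test. Protection was recorded as animals protected over animals tested. Neurotoxicity was recorded as motor impairment or sedation, as animals affected over animals tested.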

[2] = test system: Mus musculus; experiment: Anticonvulsant activity in albino CF1 mouse assessed as protection against subcutaneous metrazol-induced seizures at 100 mg/kg, ip after 0.5 hrs; assay type: functional, organism-based; set-up: dose 100 mg/kg; outline: as §1
[3] = test system: Mus musculus; experiment: Anticonvulsant activity in albino CF1 mouse assessed as protection against subcutaneous metrazol-induced seizures at 300 mg/kg, ip after 0.5 hrs; assay type: functional, organism-based; set-up: dose 300 mg/kg; outline: as §1
[4] = test system: Mus musculus; experiment: Anticonvulsant activity in albino CF1 mouse assessed as protection against subcutaneous metrazol-induced seizures at 30 mg/kg, ip after 4 hrs; assay type: functional, organism-based; set-up: dose 30 mg/kg; outline: as §1
[5] = test system: Mus musculus; experiment: Anticonvulsant activity in albino CF1 mouse assessed as protection against subcutaneous metrazol-induced seizures at 100 mg/kg, ip after 4 hrs; assay type: functional, organism-based; set-up: dose 100 mg/kg; outline: as §1
[6] = test system: Mus musculus; experiment: Anticonvulsant activity in albino CF1 mouse assessed as protection against subcutaneous metrazol-induced seizures at 300 mg/kg, ip after 4 hrs; assay type: functional, organism-based; set-up: dose 300 mg/kg; outline: as §1
[7] = test system: Mus musculus; experiment: Anticonvulsant activity in albino CF1 mouse assessed as protection against maximal electroshock-induced seizures at 30 mg/kg, ip after 0.5 hrs; assay type: functional, organism-based; set-up: dose 30 mg/kg; outline: as §1
[8] = test system: Mus musculus; experiment: Anticonvulsant activity in albino CF1 mouse assessed as protection against maximal electroshock-induced seizures at 300 mg/kg, ip after 0.5 hrs; assay type: functional, organism-based; set-up: dose 300 mg/kg; outline: as §1
[9] = test system: Mus musculus; experiment: Anticonvulsant activity in albino CF1 mouse assessed as protection against maximal electroshock-induced seizures at 30 mg/kg, ip after 4 hrs; assay type: functional, organism-based; set-up: dose 30 mg/kg; outline: as §1
[10] = test system: Mus musculus; experiment: Anticonvulsant activity in albino CF1 mouse assessed as protection against maximal electroshock-induced seizures at 100 mg/kg, ip after 4 hrs; assay type: functional, organism-based; set-up: dose 100 mg/kg; outline: as §1
[11] = test system: Mus musculus; experiment: Anticonvulsant activity in albino CF1 mouse assessed as protection against maximal electroshock-induced seizures at 300 mg/kg, ip after 4 hrs; assay type: functional, organism-based; set-up: dose 300 mg/kg; outline: as §1
[12] = test system: Mus musculus; experiment: Neurotoxicity in albino CF1 mouse assessed as minimal motor impairment at 30 mg/kg, ip after 0.5 hrs by rotarod test; assay type: toxicity, organism-based; set-up: dose 30 mg/kg, route intraperitoneal; details: in vivo; outline: as §1
[13] = test system: Mus musculus; experiment: Neurotoxicity in albino CF1 mouse assessed as minimal motor impairment at 300 mg/kg, ip after 4 hrs by rotarod test; assay type: toxicity, organism-based; set-up: dose 300 mg/kg, route intraperitoneal; details: in vivo; outline: as §1
[14] = test system: Rattus norvegicus; experiment: Anticonvulsant activity in Sprague-Dawley albino rat assessed as protection against maximal electroshock-induced seizures at 30 mg/kg, po after 15 mins; assay type: functional, organism-based; set-up: dose 30 mg/kg
Outline: (§2)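 Rats dosed orally. Anti-MES protection was scored as animals protected over animals tested at each time after dosing. Neurotoxicity was scored as motor impairment or sedation, as animals affected over animals tested.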

[15] = test system: Rattus norvegicus; experiment: Anticonvulsant activity in Sprague-Dawley albino rat assessed as protection against maximal electroshock-induced seizures at 30 mg/kg, po after 30 mins; assay type: functional, organism-based; set-up: dose 30 mg/kg; outline: as §2
[16] = test system: Rattus norvegicus; experiment: Anticonvulsant activity in Sprague-Dawley albino rat assessed as protection against maximal electroshock-induced seizures at 30 mg/kg, po after 1 hr; assay type: functional, organism-based; set-up: dose 30 mg/kg; outline: as §2
[17] = test system: Rattus norvegicus; experiment: Anticonvulsant activity in Sprague-Dawley albino rat assessed as protection against maximal electroshock-induced seizures at 30 mg/kg, po after 2 hrs; assay type: functional, organism-based; set-up: dose 30 mg/kg; outline: as §2
[18] = test system: Rattus norvegicus; experiment: Anticonvulsant activity in Sprague-Dawley albino rat assessed as protection against maximal electroshock-induced seizures at 30 mg/kg, po after 4 hrs; assay type: functional, organism-based; set-up: dose 30 mg/kg; outline: as §2
[19] = test system: Rattus norvegicus; experiment: Neurotoxicity in Sprague-Dawley albino rat assessed as minimal motor impairment at 30 mg/kg, po by rotarod test; assay type: toxicity, organism-based; set-up: dose 30 mg/kg, route oral; details: in vivo; outline: as §2
[20] = test system: Rattus norvegicus; experiment: Neurotoxicity in pilocarpine-induced status epilepticus Sprague-Dawley albino rat model assessed as minimal motor impairment at 100 mg/kg, ip after 0.25 hr by rotarod test; assay type: toxicity, organism-based; set-up: dose 100 mg/kg, route intraperitoneal; details: in vivo
[21] = test system: Rattus norvegicus; experiment: Neurotoxicity in pilocarpine-induced status epilepticus Sprague-Dawley albino rat model assessed as minimal motor impairment at 300 mg/kg, ip after 0.25 hr by rotarod test; assay type: toxicity, organism-based; set-up: dose 300 mg/kg, route intraperitoneal; details: in vivo
Outline: (§3)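 Rat pilocarpine status epilepticus model: test carbamate given at 0 or 30 min after the first observed Racine stage 3 motor seizure, which marks SE onset. Neurotoxicity was scored within the same model.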

[22] = test system: Rattus norvegicus; experiment: Neurotoxicity in pilocarpine-induced status epilepticus Sprague-Dawley albino rat model assessed as minimal motor impairment at 30 mg/kg, ip after 0.25 hr by rotarod test; assay type: toxicity, organism-based; set-up: dose 30 mg/kg, route intraperitoneal; details: in vivo; outline: as §3
[23] = test system: Rattus norvegicus; experiment: Neurotoxicity in pilocarpine-induced status epilepticus Sprague-Dawley albino rat model assessed as minimal motor impairment at 100 mg/kg, ip after 0.5 hrs by rotarod test; assay type: toxicity, organism-based; set-up: dose 100 mg/kg, route intraperitoneal; details: in vivo
[24] = test system: Rattus norvegicus; experiment: Neurotoxicity in pilocarpine-induced status epilepticus Sprague-Dawley albino rat model assessed as minimal motor impairment at 300 mg/kg, ip after 0.5 hrs by rotarod test; assay type: toxicity, organism-based; set-up: dose 300 mg/kg, route intraperitoneal; details: in vivo; outline: as §3
[25] = test system: Rattus norvegicus; experiment: Neurotoxicity in pilocarpine-induced status epilepticus Sprague-Dawley albino rat model assessed as minimal motor impairment at 30 mg/kg, ip after 0.5 hrs by rotarod test; assay type: toxicity, organism-based; set-up: dose 30 mg/kg, route intraperitoneal; details: in vivo; outline: as §3
[26] = test system: Rattus norvegicus; experiment: Neurotoxicity in pilocarpine-induced status epilepticus Sprague-Dawley albino rat model assessed as minimal motor impairment at 100 mg/kg, ip after 1 hr by rotarod test; assay type: toxicity, organism-based; set-up: dose 100 mg/kg, route intraperitoneal; details: in vivo
[27] = test system: Rattus norvegicus; experiment: Neurotoxicity in pilocarpine-induced status epilepticus Sprague-Dawley albino rat model assessed as minimal motor impairment at 300 mg/kg, ip after 1 hr by rotarod test; assay type: toxicity, organism-based; set-up: dose 300 mg/kg, route intraperitoneal; details: in vivo; outline: as §3
[28] = test system: Rattus norvegicus; experiment: Neurotoxicity in pilocarpine-induced status epilepticus Sprague-Dawley albino rat model assessed as minimal motor impairment at 30 mg/kg, ip after 1 hr by rotarod test; assay type: toxicity, organism-based; set-up: dose 30 mg/kg, route intraperitoneal; details: in vivo; outline: as §3
[29] = test system: Rattus norvegicus; experiment: Neurotoxicity in pilocarpine-induced status epilepticus Sprague-Dawley albino rat model assessed as minimal motor impairment at 100 mg/kg, ip after 2 hrs by rotarod test; assay type: toxicity, organism-based; set-up: dose 100 mg/kg, route intraperitoneal; details: in vivo
[30] = test system: Rattus norvegicus; experiment: Neurotoxicity in pilocarpine-induced status epilepticus Sprague-Dawley albino rat model assessed as minimal motor impairment at 300 mg/kg, ip after 2 hrs by rotarod test; assay type: toxicity, organism-based; set-up: dose 300 mg/kg, route intraperitoneal; details: in vivo; outline: as §3
[31] = test system: Rattus norvegicus; experiment: Neurotoxicity in pilocarpine-induced status epilepticus Sprague-Dawley albino rat model assessed as minimal motor impairment at 30 mg/kg, ip after 2 hrs by rotarod test; assay type: toxicity, organism-based; set-up: dose 30 mg/kg, route intraperitoneal; details: in vivo; outline: as §3
[32] = test system: Rattus norvegicus; experiment: Neurotoxicity in pilocarpine-induced status epilepticus Sprague-Dawley albino rat model assessed as minimal motor impairment at 100 mg/kg, ip after 4 hrs by rotarod test; assay type: toxicity, organism-based; set-up: dose 100 mg/kg, route intraperitoneal; details: in vivo
[33] = test system: Rattus norvegicus; experiment: Neurotoxicity in pilocarpine-induced status epilepticus Sprague-Dawley albino rat model assessed as minimal motor impairment at 300 mg/kg, ip after 4 hrs by rotarod test; assay type: toxicity, organism-based; set-up: dose 300 mg/kg, route intraperitoneal; details: in vivo; outline: as §3
[34] = test system: Rattus norvegicus; experiment: Neurotoxicity in pilocarpine-induced status epilepticus Sprague-Dawley albino rat model assessed as minimal motor impairment at 30 mg/kg, ip after 4 hrs by rotarod test; assay type: toxicity, organism-based; set-up: dose 30 mg/kg, route intraperitoneal; details: in vivo; outline: as §3

CCCC(CCC)COC(=O)NC
Activity [1]: inactive | Activity [2]: inactive | Activity [3]: Active | Activity [4]: inactive | Activity [5]: inactive | Activity [6]: inactive | Activity [7]: inactive | Activity [8]: Active | Activity [9]: inactive | Activity [10]: inactive | Activity [11]: Active | Activity [12]: Non-toxic | Activity [13]: Non-toxic | Activity [14]: inactive | Activity [15]: inactive | Activity [16]: inactive | Activity [17]: inactive | Activity [18]: inactive | Activity [19]: Non-toxic | Activity [20]: Toxic | Activity [21]: Toxic | Activity [22]: Non-toxic | Activity [23]: Toxic | Activity [24]: Toxic | Activity [25]: Non-toxic | Activity [26]: Toxic | Activity [27]: Toxic | Activity [28]: Non-toxic | Activity [29]: Non-toxic | Activity [30]: Toxic | Activity [31]: Non-toxic | Activity [32]: Non-toxic | Activity [33]: Toxic | Activity [34]: Non-toxic
